Where a name gives a salt, the structure may show the parent alone. Where a SMILES comes first, the peptide text is derived from it.

Assay [1] concerns the target T1, GPR15 receptor (Gi/o) (Homo sapiens, UniProt P49685).
T1 sequence (P49685 1-360): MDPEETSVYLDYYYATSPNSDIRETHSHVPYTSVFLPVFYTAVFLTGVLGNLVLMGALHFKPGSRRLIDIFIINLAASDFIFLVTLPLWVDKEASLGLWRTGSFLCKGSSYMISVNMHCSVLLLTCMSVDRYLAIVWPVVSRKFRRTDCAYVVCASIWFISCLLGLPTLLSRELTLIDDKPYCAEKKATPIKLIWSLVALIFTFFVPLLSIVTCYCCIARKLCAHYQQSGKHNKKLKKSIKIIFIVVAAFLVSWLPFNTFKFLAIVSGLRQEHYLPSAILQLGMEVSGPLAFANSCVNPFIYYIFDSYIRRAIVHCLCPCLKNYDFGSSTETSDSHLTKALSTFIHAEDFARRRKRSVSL
Briefly: HTRF Gi cAMP assay. The class given is cell-based. The essentials: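 HEK293A cells stably expressing human GPR15 (G418-selected) were harvested non-enzymatically. Where stated, cells were pretreated 24 h with PTX 100 ng/ml. 4000 cells/well in HBSS/20 mM HEPES/1 mM CaCl2/1 mM MgCl2/100 μM IBMX, pH 7.4, were mixed with threefold-diluted peptide in ligand buffer containing 3 μM forskolin, 30 min at room temperature. HTRF cAMP detection ran 1 h in the dark. Standard-curve cAMP was normalized to forskolin and given a four-parameter EC50 fit; triplicates, 3–5 experiments.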

Assay [2] has as its system β2‐adrenergic receptor. Briefly: HTRF Gs cAMP assay, positive control. The class given is cell-based. The following applies: endogenous receptor in HEK293A cells. The essentials:
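Run like the Gi cAMP assay without forskolin. HEK293A-GPR15 cells in HBSS/HEPES buffer with 100 μM IBMX, pH 7.4, were stimulated with isoproterenol via the endogenous β2-adrenergic receptor, 30 min at room temperature. HTRF cAMP detection ran 1 h in the dark (665/615 nm). cAMP from a standard curve, buffer-corrected and normalized to the isoproterenol maximum; 3–5 experiments in triplicate.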

In assay [3] the test system is muscarinic acetylcholine receptors. Put plainly: HTRF Gq IP1 assay, positive control. The conditions noted are these: endogenous receptors (mAChR1, mAChR3 and mAChR5) in HEK293A cells. The format is cell-based. The essentials:
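Carbachol, added at 2× final concentration in HBSS/20 mM HEPES/1 mM CaCl2/1 mM MgCl2/0.01% pluronic acid, pH 7.4, acted on 20 000 HEK293A-GPR15 cells/well with 30 mM LiCl for 30 min at 37 °C. HTRF IP1 detection ran 1 h in the dark at room temperature (665/615 nm). IP1 from a standard curve, buffer-corrected and normalized to the carbachol maximum; 3–5 experiments in triplicate.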

The target in assay [4] is GPR15 receptor / Gi1 (Homo sapiens, UniProt P49685). Briefly: BRET G protein activation assay, Gi1. The format is cell-based, human (GPR15); rat (Gi1). The method, boiled down:
(§1)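 HEK293A cells transfected 20–24 h before assay with GPR15 (1.26 μg), Venus(155–239)-Gβ1, Venus(1–155)-Gγ2 and masGRK3ct-Nluc (0.21 μg each), and an optimized amount of the Gα DNA. Cells were given furimazine (1:250) for 3 min, then rising agonist concentrations. BRET ratio is 535/475 nm emission. Emax per concentration was buffer-corrected, normalized to the maximum, and fitted with a four-parameter model. 3–5 independent experiments, 2–3 replicates.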

Assay [5] addresses GPR15 receptor / Gi2 (Homo sapiens, UniProt P49685). Put plainly: BRET G protein activation assay, Gi2. The format is cell-based, human (GPR15); rat (Gi2). The essentials: as §1
Assay [6] addresses GPR15 receptor / GoA (Homo sapiens, UniProt P49685). Briefly: BRET G protein activation assay, GoA. The class given is cell-based. The method, boiled down:
as §1

The target in assay [7] is GPR15 receptor / GoB (Homo sapiens, UniProt P49685). Briefly: BRET G protein activation assay, GoB. The format is cell-based. The essentials: as §1
Sequence of GPR15 receptor / GoB (P09471 2-354 isoform P09471-2 partner limits assumed, one chain of several): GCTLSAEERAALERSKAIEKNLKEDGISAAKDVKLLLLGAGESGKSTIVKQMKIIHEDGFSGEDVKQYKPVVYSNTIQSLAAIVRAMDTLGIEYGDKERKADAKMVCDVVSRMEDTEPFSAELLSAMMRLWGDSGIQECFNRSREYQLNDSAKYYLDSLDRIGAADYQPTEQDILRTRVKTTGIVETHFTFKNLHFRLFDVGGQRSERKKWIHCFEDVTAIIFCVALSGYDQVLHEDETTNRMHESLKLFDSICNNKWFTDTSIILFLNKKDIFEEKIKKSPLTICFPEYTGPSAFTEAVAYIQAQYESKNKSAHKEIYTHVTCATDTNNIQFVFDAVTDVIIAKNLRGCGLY
Sequence of GPR15 receptor / GoB (P62873 2-340 partner limits assumed, one chain of several): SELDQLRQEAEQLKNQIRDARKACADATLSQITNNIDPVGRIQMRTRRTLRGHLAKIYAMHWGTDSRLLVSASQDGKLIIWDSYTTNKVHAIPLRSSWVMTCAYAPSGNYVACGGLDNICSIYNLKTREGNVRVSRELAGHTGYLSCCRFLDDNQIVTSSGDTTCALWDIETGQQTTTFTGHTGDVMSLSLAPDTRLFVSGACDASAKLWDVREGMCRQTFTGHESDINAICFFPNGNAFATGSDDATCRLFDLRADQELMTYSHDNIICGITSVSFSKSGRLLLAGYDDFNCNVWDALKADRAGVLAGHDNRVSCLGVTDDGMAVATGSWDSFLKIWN
Sequence of GPR15 receptor / GoB (P59768 2-68 partner limits assumed, one chain of several): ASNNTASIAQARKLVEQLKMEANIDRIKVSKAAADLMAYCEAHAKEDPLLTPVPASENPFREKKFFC
Assay [8] addresses GPR15 receptor / Gi3 (Homo sapiens, UniProt P49685). Put plainly: BRET G protein activation assay, Gi3. The class given is cell-based, human (GPR15); rat (Gi3). The essentials:
as §1

Assay [9] addresses T2, G protein-coupled receptor 15 (GPR15) (human) (UniProt P49685).
T2 sequence: T1 sequence (P49685 1-360)

Sequence of GPR15 receptor / Gi1 (P10824 2-354 partner limits assumed, one chain of several): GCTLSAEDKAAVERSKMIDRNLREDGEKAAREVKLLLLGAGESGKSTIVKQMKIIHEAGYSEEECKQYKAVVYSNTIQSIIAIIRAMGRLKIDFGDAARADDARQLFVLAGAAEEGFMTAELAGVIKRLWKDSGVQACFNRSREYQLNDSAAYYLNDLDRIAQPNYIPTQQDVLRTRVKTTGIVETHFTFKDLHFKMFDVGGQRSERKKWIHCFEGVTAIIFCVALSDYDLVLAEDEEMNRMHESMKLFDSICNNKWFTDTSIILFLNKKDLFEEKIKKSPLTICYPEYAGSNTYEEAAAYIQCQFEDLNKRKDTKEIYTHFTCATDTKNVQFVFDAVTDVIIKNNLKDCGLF
Sequence of GPR15 receptor / Gi1 (P62873 2-340 partner limits assumed, one chain of several): as the sequence (P62873 2-340 partner limits assumed, one chain of several) above
Sequence of GPR15 receptor / Gi1 (P59768 2-68 partner limits assumed, one chain of several): as the sequence (P59768 2-68 partner limits assumed, one chain of several) above
Sequence of GPR15 receptor / Gi2 (P04897 2-355 partner limits assumed, one chain of several): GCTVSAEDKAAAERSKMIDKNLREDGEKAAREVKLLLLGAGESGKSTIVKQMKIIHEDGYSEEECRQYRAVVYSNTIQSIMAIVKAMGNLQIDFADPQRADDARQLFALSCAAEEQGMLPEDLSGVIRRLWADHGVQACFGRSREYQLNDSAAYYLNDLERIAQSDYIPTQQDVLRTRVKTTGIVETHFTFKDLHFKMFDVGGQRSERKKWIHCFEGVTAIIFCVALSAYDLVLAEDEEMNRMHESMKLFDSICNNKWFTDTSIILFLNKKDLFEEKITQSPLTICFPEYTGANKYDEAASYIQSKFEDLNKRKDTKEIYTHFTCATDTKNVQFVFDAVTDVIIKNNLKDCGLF
Sequence of GPR15 receptor / Gi2 (P62873 2-340 partner limits assumed, one chain of several): as the sequence (P62873 2-340 partner limits assumed, one chain of several) above
Sequence of GPR15 receptor / Gi2 (P59768 2-68 partner limits assumed, one chain of several): as the sequence (P59768 2-68 partner limits assumed, one chain of several) above
Sequence of GPR15 receptor / Gi3 (P08753 2-354 partner limits assumed, one chain of several): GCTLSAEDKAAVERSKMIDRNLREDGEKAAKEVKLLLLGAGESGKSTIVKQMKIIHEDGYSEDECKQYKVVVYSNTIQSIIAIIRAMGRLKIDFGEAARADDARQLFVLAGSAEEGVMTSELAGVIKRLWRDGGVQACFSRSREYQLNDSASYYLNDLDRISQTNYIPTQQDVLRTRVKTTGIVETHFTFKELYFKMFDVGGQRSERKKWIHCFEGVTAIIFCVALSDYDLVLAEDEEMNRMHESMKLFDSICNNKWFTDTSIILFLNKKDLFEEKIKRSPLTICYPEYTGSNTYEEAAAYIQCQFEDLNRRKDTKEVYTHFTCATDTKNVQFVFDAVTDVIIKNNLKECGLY
Sequence of GPR15 receptor / Gi3 (P62873 2-340 partner limits assumed, one chain of several): as the sequence (P62873 2-340 partner limits assumed, one chain of several) above
Sequence of GPR15 receptor / Gi3 (P59768 2-68 partner limits assumed, one chain of several): as the sequence (P59768 2-68 partner limits assumed, one chain of several) above
Sequence of GPR15 receptor / GoA (P09471 2-354 partner limits assumed, one chain of several): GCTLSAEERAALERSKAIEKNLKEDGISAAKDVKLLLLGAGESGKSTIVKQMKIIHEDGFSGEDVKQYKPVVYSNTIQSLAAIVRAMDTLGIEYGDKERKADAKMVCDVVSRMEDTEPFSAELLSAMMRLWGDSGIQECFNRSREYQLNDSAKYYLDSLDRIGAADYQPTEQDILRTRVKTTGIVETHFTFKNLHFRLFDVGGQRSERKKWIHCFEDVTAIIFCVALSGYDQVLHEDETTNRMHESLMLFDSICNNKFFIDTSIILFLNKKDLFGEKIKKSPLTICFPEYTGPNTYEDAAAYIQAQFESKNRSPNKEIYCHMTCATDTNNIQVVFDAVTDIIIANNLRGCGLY
Sequence of GPR15 receptor / GoA (P62873 2-340 partner limits assumed, one chain of several): as the sequence (P62873 2-340 partner limits assumed, one chain of several) above
Sequence of GPR15 receptor / GoA (P59768 2-68 partner limits assumed, one chain of several): as the sequence (P59768 2-68 partner limits assumed, one chain of several) above

As to pertussis toxin [PTX], the “inhibition of cAMP production in presence of PTX” value in assay [1] (hGPR15-HEK293A, PTX 100 ng/ml for 24 h) is “inhibition could be eliminated”.

Turning to `CC(C)NCC(O)c1ccc(O)c(O)c1` (stereo not drawn) [isoproterenol, isoproterenol bitartrate salt], the cAMP level result in assay [2] is reported as “robust cAMP level increase”.

As to `C[N+](C)(C)CCOC(N)=O` [carbachol, carbamoylcholine chloride], the IP1 level entry in [3] was “robust IP1 level increase”.

Turning to `CC(C)C[C@H](NC(=O)[C@H](C)NC(=O)CNC(=O)[C@@H]1CCCN1C(=O)[C@@H](NC(=O)[C@@H](NC(=O)[C@H](Cc1c[nH]c2ccccc12)NC(=O)[C@@H](N)CC(C)C)C(C)C)C(C)C)C(=O)N1CCC[C@H]1C(=O)N[C@@H](CCC(N)=O)C(=O)N[C@H](C(=O)O)C(C)C` [GPR15L(71–81)] (H-LWVVPGALPQV-OH), the EC50 in assay [4] is 724 nM; in [5], 1700 nM; in assay [1] it was 407 nM; in assay [6], 3020 nM; in assay [7], 2510 nM; in assay [8], 912 nM.

With LWVVPGALPQV [human GPR15L(71–81) peptide], in assay [9], the pEC50, BRET G protein activation assay, Gi1 is 6.14; the pEC50, BRET G protein activation assay, Gi2 was determined as 5.77; the pEC50, BRET G protein activation assay, Gi3 worked out at 6.04; the pEC50, BRET G protein activation assay, GoA came out at 5.52.

B1: human GPR15L(25–81) peptide (ligand)
peptide: KRRPAKAWSGRRTRLCCHRVPSPNSTNLKGHHVRLCKPCKLEPEPRLWVVPGALPQV
With B1, in [9], the pEC50, BRET G protein activation assay, Gi1 worked out at 7.79; the pEC50, BRET G protein activation assay, Gi2 was 7.14; the pEC50, BRET G protein activation assay, Gi3 amounted to 7.69; the pEC50, BRET G protein activation assay, GoA stood at 7.28. For the same molecule, the pEC50, BRET G protein activation assay, GoB in [9] is 7.54.

For the origin of these results see publication PMC9539578 (Basic & Clinical Pharmacology & Toxicology, 2022).
